Source: ChEMBL document CHEMBL1123397, “Antiarrhythmic activity of 17 beta-aminoestratrienes. Comparison of 3-ols and 3-acetates with the corresponding 3-(3-amino-2-hydroxypropyl) ethers” (1986)
In brackets after ≈: the same amount, converted by molar mass. Activity calls are given as the source filed them. No cut-off for these calls is given here.

Key:
[1] = system: Rattus norvegicus; test: Mean change in heart rate recorded 14 min after the administration of compound.; assay type: functional
Summary of the method: (§1)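 Test drug or vehicle was given i.v., and isoprenaline (10 µg/kg) 14 min later. Heart rate was read from the lead II ECG just before drug, at 14 min (pre-isoprenaline) and 1 min after isoprenaline. Compared by Student's t test; 7–12 animals per group; mean ± SEM.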

[2] = system: Rattus norvegicus; test: Effect on heart rate before isoprenaline induced tachycardia in the anesthetized rat at 2 mg/kg dose; assay type: functional; summary of the method: as §1
[3] = species on record: Cavia porcellus; test: Concentration required to reduce maximum following frequencu (MFF) of isolated guinea pig atria by 25%; assay type: functional
Summary of the method: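 Guinea pig left atria in an organ bath of Krebs solution at 35 °C, gassed with carbogen, electrically driven, isometric contractions recorded. Drugs added cumulatively; maximum following frequency determined 6 min after each concentration. Concentration reducing MFF by 25% (EC25) calculated from six preparations.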

[4] = system: Rattus norvegicus; test: Effective dose that antagonized arrhythmias evoked by coronary artery ligation in the rat was measured at 1.0 mg/kg dose; assay type: functional
[5] = system: Rattus norvegicus; test: Compound was tested for antagonism of Ventricular Fibrilloflutter (VF) evoked by coronary artery ligation in the rat measured at 0.05 mg/kg dose; assay type: functional, Heart
Summary of the method: (§2)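 Male Wistar rats, anaesthetised and artificially ventilated, with left thoracotomy; silk suture under main left coronary artery. After stabilization, test drug or vehicle i.v.; 14 min later isoprenaline 10 μg/kg; 1 min after that the ligature was tightened and VF incidence recorded over 30 min. Carotid pressure and lead II ECG monitored continuously. 7-12 animals per group.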

[6] = species on record: Rattus norvegicus; test: Maximum increase in heart rate evoked by isoprenaline.; assay type: functional; summary of the method: as §1
[7] = system: Rattus norvegicus; test: Effect on heart rate after isoprenaline induced tachycardia in the anesthetized rat at 2 mg/kg dose; assay type: functional
Summary of the method: (§3)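 Same ligation protocol in anaesthetised male Wistar rats. Heart rate was taken from the lead II ECG at three points: just before i.v. drug or vehicle, 14 min after it (just before isoprenaline 10 μg/kg), and 1 min after isoprenaline. Pre vs post rates and isoprenaline responses vs controls were compared by Student's t test. Mean ± SEM of 7-12 observations.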

[8] = system: Rattus norvegicus; test: Effect on heart rate on 1 min post isoprenaline induced tachycardia in the anesthetized rat at 2.0 mg/kg dose.; assay type: functional; summary of the method: as §1
[9] = system: Rattus norvegicus; test: Compound was tested for antagonism of arrhythmias evoked by coronary artery ligation in the rat measured at 1 mg/kg dose; assay type: functional; summary of the method: as §2
[10] = system: Rattus norvegicus; test: Antagonism of Ventricular Fibrilloflutter (VF) evoked by coronary artery ligation in the rat measured at 2 mg/kg dose; assay type: functional, Heart; summary of the method: as §2
[11] = species on record: Mus musculus; test: ED 50 value against aconitine-induced arrhythmias in mice; IA is Inactive; assay type: functional, organism-based
Summary of the method: (§4)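 Anaesthetised mice were given test compound intraperitoneally, then aconitine intravenously to induce arrhythmia. At least three doses were tested in separate groups (n = 6-10). ED50 is the dose raising the arrhythmogenic aconitine dose 50% above the control requirement.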

[12] = system: Rattus norvegicus; test: Effect on heart rate after isoprenaline induced tachycardia in the anesthetized rat at 1 mg/kg dose; assay type: functional; summary of the method: as §3
[13] = system: Rattus norvegicus; test: Effect on heart rate on 1 min post isoprenaline induced tachycardia in the anesthetized rat at 1 mg/kg dose.; assay type: functional; summary of the method: as §1
[14] = system: Rattus norvegicus; test: Compound that antagonized arrhythmias evoked by coronary artery ligation in the rat was measured at 0.05 mg/kg dose; assay type: functional; summary of the method: as §2
[15] = species on record: Mus musculus; test: ED 50 value against aconitine-induced arrhythmias in mice; assay type: functional; summary of the method: as §4
[16] = system: Rattus norvegicus; test: Effect on heart rate before isoprenaline induced tachycardia in the anesthetized rat at 1 mg/kg dose; assay type: functional; summary of the method: as §3
[17] = system: Rattus norvegicus; test: Compound was tested for antagonism of Ventricular Fibrilloflutter (VF) evoked by coronary artery ligation in the rat measured at 1 mg/kg dose; assay type: functional, Heart; summary of the method: as §2
[18] = system: Rattus norvegicus; test: Effective dose that antagonized arrhythmias evoked by coronary artery ligation in the rat was measured at 0.01 mg/kg dose; assay type: functional
[19] = system: Rattus norvegicus; test: Compound was tested for antagonism of Ventricular Fibrilloflutter (VF) evoked by coronary artery ligation in the rat measured at 0.01 mg/kg dose; assay type: functional, Heart; settings: dose 0.1 mg/kg; in the assay text read “0.1 mg/kg” for “0.01 mg/kg”; summary of the method: as §2
[20] = system: Rattus norvegicus; test: Effect on heart rate on 1 min post isoprenaline induced tachycardia in the anesthetized rat at 1.0 mg/kg dose.; assay type: functional; summary of the method: as §1
[21] = system: Rattus norvegicus; test: Effect on heart rate 1 min post isoprenaline induced tachycardia in the anesthetized rat at 0.2 mg/kg dose.; assay type: functional; summary of the method: as §3
[22] = system: Rattus norvegicus; test: Compound that antagonized arrhythmias evoked by coronary artery ligation in the rat was measured at 0.2 mg/kg dose; assay type: functional; summary of the method: as §2
[23] = system: Rattus norvegicus; test: Compound was tested for antagonism of Ventricular Fibrilloflutter (VF) evoked by coronary artery ligation in the rat measured at 0.2 mg/kg dose; assay type: functional, Heart; summary of the method: as §2
[24] = system: Rattus norvegicus; test: Effect on heart rate before isoprenaline induced tachycardia in the anesthetized rat at 0.2 mg/kg dose; assay type: functional; summary of the method: as §3

Compound | Change [1] [%] | EC25 [3] [µg/mL] | VF [5] [%] | Increase [6] [%] | ED50 [11] | Heart rate [12] [beats min-1] | ED50 [15] [mg/kg] | Heart rate [16] [beats min-1] | further results
CNC1[C@H](O)C[C@H]2[C@@H]3CCc4cc(OCC(O)CNC(C)(C)C)ccc4[C@H]3CC[C@]12C (stereo partly drawn) | -29.2 | 38.6 (≈ 89.6 µM) | 67 | 3 | inactive | – | – | – | Heart rate [2]: 415 beats min-1; ED50 [4]: 0.7 mg/kg; Heart rate [7]: 294 beats min-1; Heart rate [8]: 302 beats min-1; VF [9]: 25%; VF [10]: 0%
CCCNCC(O)COc1ccccc1C(=O)CCc1ccccc1 (stereo not drawn) [PROPAFENONE] | -11.7 | 1.85 (≈ 5.42 µM) | – | 13.8 | – | 391 | 24.3 | 443 | Heart rate [13]: 445 beats min-1; ED50 [14]: 0.7 mg/kg
CN(C)C1CC[C@H]2[C@@H]3CCc4cc(OCC(O)CNC(C)(C)C)ccc4[C@H]3CC[C@]12C (stereo partly drawn) | -6.9 | 24.1 (≈ 56.2 µM) | 38 | 3.4 | inactive | 363 | – | 390 | VF [17]: 0%; ED50 [18]: 0.05 mg/kg; VF [19]: 25%; Heart rate [20]: 376 beats min-1
CNC1[C@H](O)C[C@H]2[C@@H]3CCc4cc(OC(C)=O)ccc4[C@H]3CC[C@]12C (stereo partly drawn) | -10.9 | 5.06 (≈ 14.7 µM) | – | 9.2 | – | – | 9 | – | Heart rate [21]: 392 beats min-1; ED50 at 0.2 mg/kg [22]: < 0.2 mg/kg; VF [23]: 29%; Heart rate [24]: 403 beats min-1
